Data as given in ChEMBL document CHEMBL1156857, “N-Acetamideindolecarboxylic acid allosteric 'finger-loop' inhibitors of the hepatitis C virus NS5B polymerase: discovery and initial optimization studies” (Bioorg Med Chem Lett, 2010).
In brackets after ≈: the same amount, converted by molar mass.

Key:
Hepatitis C virus = assay: Antiviral activity against Hepatitis C virus subtype 1b infected in human Huh7 cells assessed as inhibition of viral RNA replication; type: functional, organism-based, Hepacivirus hominis, genotype 1b, Huh-7; details: Hepatitis C virus, genotype 1b, Huh-7; read-out: EC50
Procedure, shortened: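 Stable subgenomic HCV genotype 1b replicon in Huh-7 cells carrying a modified luciferase reporter. EC50 from duplicate or more determinations. Some inhibitors were also run in a 72 h replicon format, with HCV RNA normalized to total cellular RNA. Cytotoxicity checked as TC50.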

[1] = Inhibition of calf thymus DNA-directed RNA polymerase 2; parameters: species or system Bos taurus
[2] = Inhibition of histidine-tagged HCV NS5Bdelta21 by scintillation proximity assay; parameters: species or system Hepacivirus hominis
Procedure, shortened: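 Soluble truncated NS5B at 12 nM. Reaction contains 0.01% w/v BSA, with no dodecyl-β-D-maltoside or IGEPAL. Other conditions follow an earlier method. IC50 is the mean of duplicate experiments on two separate weighings.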

[3] = Equilibrium solubility at pH 7.2 with amorphous solid after 24 hrs by shake flask method; type: physicochemical; details: buffer
[4] = Half life in human liver microsomes at 2 uM; type: ADME, Microsome
Procedure, shortened: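 Human liver microsomes incubated with test compound at 2 µM. Stability reported as T1/2 in min.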

[5] = Permeability from apical to basolateral side of the human Caco-2 cells at pH 7.4; type: ADME, cell-based; details: Caco-2, pH 7.4, read-out: permeability
Procedure, shortened: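 Caco-2 permeability measured in the apical-to-basal direction at pH 7.4.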

SMILES | EC50 (Hepatitis C virus) [nM] | IC50 [1] [nM] | IC50 [2] [nM] | solubility thermodynamic at 24 h [3] [µg/mL] | half-life at 2 µM [4] [h] | Papp A→B [5] [×10⁻⁶ cm/s]
CC(C)N(C(=O)Cn1c(-c2ccoc2)c(C2CCCCC2)c2ccc(C(=O)O)cc21)C(C)C | 2300 | > 250000 | 70 | – | – | –
O=C(O)c1cccc(Cn2c(-c3ccoc3)c(C3CCCCC3)c3ccc(C(=O)O)cc32)c1 | – | – | 70 | – | – | –
CCOC(=O)Cn1c(-c2ccoc2)c(C2CCCCC2)c2ccc(C(=O)O)cc21 | 8500 | – | 90 | – | – | –
CN1CCN(C(=O)Cn2c(-c3ccoc3)c(C3CCCCC3)c3ccc(C(=O)O)cc32)CC1 | 450 | > 250000 | 40 | 7 (≈ 15.6 µM) | 1.17 | 1.7
O=C(O)c1ccc2c(C3CCCCC3)c(-c3cccs3)n(CC(=O)N3CCOCC3)c2c1 | 600 | > 250000 | 30 | – | – | –
O=C(O)CCn1c(-c2ccoc2)c(C2CCCCC2)c2ccc(C(=O)O)cc21 | – | – | 210 | – | – | –
CC(C)NC(=O)Cn1c(-c2ccoc2)c(C2CCCCC2)c2ccc(C(=O)O)cc21 | – | > 250000 | 50 | – | – | –
O=C(Cn1c(-c2ccoc2)c(C2CCCCC2)c2ccc(C(=O)O)cc21)NCC1CCCCC1 | – | > 250000 | 120 | – | – | –
O=C(Cn1c(-c2ccoc2)c(C2CCCCC2)c2ccc(C(=O)O)cc21)NCc1ccccc1 | – | > 250000 | 60 | – | – | –
CN(C)C(=O)Cn1c(-c2cc3ccccc3s2)c(C2CCCCC2)c2ccc(C(=O)O)cc21 | 2500 | > 250000 | 210 | – | – | –
O=C(O)c1ccc2c(C3CCCCC3)c(-c3ccco3)n(CC(=O)N3CCOCC3)c2c1 | 1000 | > 250000 | 40 | – | – | –
O=C(O)c1ccc2c(C3CCCCC3)c(-c3ccsc3)n(CC(=O)N3CCOCC3)c2c1 | 330 | > 250000 | 40 | – | – | –
O=C(O)c1ccc2c(C3CCCCC3)c(-c3ccoc3)n(CC(=O)N3CCCCC3)c2c1 | 820 | > 250000 | 40 | – | – | –
O=C(O)Cn1c(-c2ccoc2)c(C2CCCCC2)c2ccc(C(=O)O)cc21 | – | – | 60 | – | – | –
CN(C)C(=O)Cn1c(-c2ccco2)c(C2CCCCC2)c2ccc(C(=O)O)cc21 | 1500 | > 250000 | 40 | – | – | –
O=C(O)c1ccc2c(C3CCCCC3)c(-c3ccccn3)n(CC(=O)N3CCC(N4CCCC4)CC3)c2c1 | – | > 250000 | – | – | – | –
CN(C)C(=O)Cn1c(-c2ccsc2)c(C2CCCCC2)c2ccc(C(=O)O)cc21 | 640 | > 250000 | 40 | – | – | –

SMILES | EC50 (Hepatitis C virus) [nM] | IC50 [1] [nM] | IC50 [2] [nM] | solubility thermodynamic at 24 h [3] [µg/mL] | half-life at 2 µM [4] [h] | Papp A→B [5] [×10⁻⁶ cm/s]
O=C(O)c1ccc2c(C3CCCCC3)c(-c3ccoc3)n(CC(=O)N3CCC(O)CC3)c2c1 | 2000 | > 250000 | 20 | – | – | –
CN1CCC(N(C)C(=O)Cn2c(-c3ccoc3)c(C3CCCCC3)c3ccc(C(=O)O)cc32)CC1 | 130 | > 250000 | 20 | 290 (≈ 607 µM) | > 5 | 0.2
Nc1ccccc1Cn1c(-c2ccoc2)c(C2CCCCC2)c2ccc(C(=O)O)cc21 | 2900 | – | 90 | – | – | –
O=C(O)c1ccc2c(C3CCCCC3)c(-c3ccoc3)n(CC(=O)N3CCC(C(=O)O)CC3)c2c1 | > 94000 | > 250000 | 30 | – | – | –
O=C(Cn1c(-c2ccoc2)c(C2CCCCC2)c2ccc(C(=O)O)cc21)Nc1ccccc1 | – | > 250000 | 80 | – | – | –
CN(C)C(=O)Cn1c(-c2ccccn2)c(C2CCCCC2)c2ccc(C(=O)O)cc21 | 3400 | > 250000 | 240 | – | – | –
CN(C)C(=O)Cn1c(-c2cnccn2)c(C2CCCCC2)c2ccc(C(=O)O)cc21 | – | > 250000 | 160 | – | – | –
CN(C)CCN(C)C(=O)Cn1c(-c2ccoc2)c(C2CCCCC2)c2ccc(C(=O)O)cc21 | 440 | > 250000 | 20 | – | – | –
C=C(C)n1c(-c2ccoc2)c(C2CCCCC2)c2ccc(C(=O)O)cc21 | > 10000 | – | 360 | – | – | –
NC(=O)Cn1c(-c2ccoc2)c(C2CCCCC2)c2ccc(C(=O)O)cc21 | 2400 | – | 40 | – | – | –
COCCNC(=O)Cn1c(-c2ccoc2)c(C2CCCCC2)c2ccc(C(=O)O)cc21 | – | > 250000 | 50 | – | – | –
Nc1cccc(Cn2c(-c3ccoc3)c(C3CCCCC3)c3ccc(C(=O)O)cc32)c1 | > 8000 | – | 130 | – | – | –
O=C(O)c1ccc2c(C3CCCCC3)c(-c3ccoc3)n(Cc3ccccn3)c2c1 | – | – | 130 | – | – | –
CCCN(C)C(=O)Cn1c(-c2ccoc2)c(C2CCCCC2)c2ccc(C(=O)O)cc21 | 1700 | > 250000 | 50 | – | – | –
CC(C)N(C)C(=O)Cn1c(-c2ccoc2)c(C2CCCCC2)c2ccc(C(=O)O)cc21 | 800 | > 250000 | 30 | – | – | –
CC(C(=O)O)n1c(-c2ccoc2)c(C2CCCCC2)c2ccc(C(=O)O)cc21 (racemic) | – | – | 2800 | – | – | –
